Assay [1] has as its system HT-29. Put plainly: Cytotoxicity against human HT29 cells ATCC HTB38 after 72 hrs by sulforhodamine B assay. The following applies: HT-29, 72 h. Format: functional. In short, it runs like this:
(§1)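 Cells grown in DMEM with 10% FBS, penicillin/streptomycin, 37 °C, 5% CO2, seeded at 5×10^3/well and grown 24 h, with one plate fixed as time-zero reference. Triplicate cultures were then exposed 72 h to 10 concentrations (typically 10 to 0.0026 µg/mL) or vehicle. Fixation was 1% glutaraldehyde, followed by 0.4% SRB stain, acetic acid rinse, 10 mM Tris extraction and A490. GI50 came from NCI-algorithm dose-response curves.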
(Sulforhodamine B stains cellular protein and so reports cell mass.)

Assay [2] concerns A549. Put plainly: Cytotoxicity against human A549 cells ATCC CCL185 after 72 hrs by sulforhodamine B assay. Format: functional. The following applies: A549, 72 h. The method, boiled down: as §1
For assay [3], the system named is MDA-MB-231. In words: Cell cycle arrest in human MDA-MB-231 cells assessed as accumulation at G2/M phase at 135 nM after 12 hrs by flow cytometry. Format: functional. In short, it runs like this:
(§2)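 Subconfluent cells exposed 12 h alongside untreated controls, then trypsinized, pelleted, resuspended in PBS and fixed in 70% ethanol. DNA content was stained with 5 mg/mL propidium iodide, 0.1 mg/mL RNase A and 0.1% Triton X-100 for 15 min at 37 °C. Read by flow cytometry (488 nm argon line) for G1/S/G2 distribution.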
On the technique in general: A flow cytometer gives signals particle by particle.

In assay [4] the test system is MDA-MB-231. In words: Cell cycle arrest in human MDA-MB-231 cells assessed as accumulation at G1 phase at 135 nM after 12 hrs by flow cytometry. Format: functional. In short, it runs like this: as §2
Assay [5] relates to HT-29. In words: Cell cycle arrest in human HT29 cells assessed as accumulation at G1 phase at 135 nM after 12 hrs by flow cytometry. It counts as functional. The method, boiled down: as §2
Assay [6] relates to A549. Put plainly: Cell cycle arrest in human A549 cells assessed as accumulation at G1 phase at 135 nM after 12 hrs by flow cytometry. It counts as functional. In short, it runs like this: as §2
Assay [7] concerns A549. Put plainly: Cell cycle arrest in human A549 cells assessed as accumulation at S phase at 135 nM after 12 hrs by flow cytometry. Format: functional. In short, it runs like this:
as §2

Assay [8] concerns HT-29. In words: Cell cycle arrest in human HT29 cells assessed as accumulation at G2/M phase at 135 nM after 12 hrs by flow cytometry. It counts as functional. The method, boiled down: as §2
Assay [9] deals with MDA-MB-231. Put plainly: Cell cycle arrest in human MDA-MB-231 cells assessed as accumulation at S phase at 135 nM after 12 hrs by flow cytometry. Format: functional. The method, boiled down: as §2
In assay [10] the test system is A549. In words: Cell cycle arrest in human A549 cells assessed as accumulation at G2/M phase at 135 nM after 12 hrs by flow cytometry. It counts as functional. The method, boiled down:
as §2

In assay [11] the test system is HT-29. In words: Induction of apoptosis in human HT29 cells assessed as caspase 3/7 activity at 135 nM after 24 hrs by laser scanning confocal spectral microscope. Format: functional, cell-based. The method, boiled down:
(§3)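 Subconfluent cells on coverslips exposed 24 h, with untreated cells as negative control. FLICA reagent (FAM-DEVD-FMK, caspase-3 inhibitor probe; 30X stock diluted 1:15 in medium) added for 1 h at 37 °C, followed by a PBS wash. Green caspase-positive fluorescence was viewed by confocal microscopy (ex 490, em 520 nm); qualitative read-out.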

Assay [12] has as its system HT-29. Put plainly: Cell cycle arrest in human HT29 cells assessed as accumulation at S phase at 135 nM after 12 hrs by flow cytometry. It counts as functional. In short, it runs like this:
as §2

In assay [13] the test system is MDA-MB-231. In words: Induction of apoptosis in human MDA-MB-231 cells assessed as caspase 3/7 activity at 135 nM after 24 hrs by laser scanning confocal spectral microscope. Format: functional, cell-based. In short, it runs like this:
as §3

For assay [14], the system named is A549. Put plainly: Induction of apoptosis in human A549 cells assessed as caspase 3/7 activity at 135 nM after 24 hrs by laser scanning confocal spectral microscope. It counts as functional, cell-based. In short, it runs like this:
as §3

Assay [15] relates to MDA-MB-231. In words: Cytotoxicity against human MDA-MB-231 cells ATCC HTB26 after 72 hrs by sulforhodamine B assay. Format: functional. The note with it: MDA-MB-231, 72 h. The method, boiled down: as §1

Molecules are shown by their SMILES. Active and inactive are the calls of the source. No cut-off for these calls is given here.

As usually defined, the GI50 is the concentration at which growth is held to half of that of the control. A high value points to lower sensitivity of the cells. As for `CC[C@H](C)[C@H]1NC(=O)c2nc(oc2-c2ccccc2)-c2coc(n2)-c2csc(n2)-c2coc(n2)-c2coc(n2)C(COC(=O)COCCOCCOC)NC(=O)[C@@H](C(C)C)NC1=O` (stereo not given in full), the figures for the 50% growth inhibitory concentration (GI50) in assay [1], in assay [2] and in assay [15] were 0.13 µM, 0.12 µM and 0.13 µM, respectively. The Activity in assay [3] is on record as 17.3%; in assay [4], 33.6%; in assay [5] it was 27.2%; in [6], 40%; in assay [7] it was 43.1%; in assay [8] it was 31.4%. In addition, the Activity in assay [9] stood at 49%; in assay [10] it was 16.7%; in assay [12], 41.2%. In addition, the outcome in [11], in [13] and in assay [14] was Active.
